From publication PMC9358981 (Journal of pharmacological and toxicological methods, 2021)
“Also recorded” adds a separate entry of the source. Where two headings read alike, the source gives them in different places.

Experiments:
[1] = target: human S1R (Homo sapiens, UniProt Q99720); assay: Radioligand competition binding with [3H]-; conditions: for S2R/S1R ratio (Ki S2R / Ki S1R): selectivity for S1R over S2R, fold; for Pseudo-Hill slope at the S1R: competition with [3H]-(+)-pentazocine
[2] = tested on: MN9D cells; assay: BDNF secretion via in situ ELISA; type: cell-based; conditions: for Efficacy of BDNF secretion / Stimulation of BDNF secretion (in words): 10 μM, MN9D cells; for Efficacy of BDNF secretion: normalized to the maximal response of 10 μM 4-PPBP
[3] = tested on: MCF7-hS1R cells; assay: Bradykinin; type: cell-based, human; conditions: pre-treatment with sigma ligand
[4] = tested on: PC-6-15 cells; assay: NGF induced neurite sprouting; type: cell-based, rat; conditions: for Effect on neurite sprouting, ligand alone / Potentiation of NGF induced neurite sprouting: 24 hours; for Effect on neurite sprouting, ligand alone: 0.5% serum; for Potentiation of NGF induced neurite sprouting: co-treated with 0.3 ng/mL NGF
Procedure, shortened: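 PC12-derived PC-6-15 cells overexpressing trkA, kept in RPMI1640 with 10% horse serum, 5% FBS and 0.1 mg/mL G418. Plated on type I collagen in 0.5% serum medium. Treated 24 hours in duplicate with vehicle (DMSO 1:1000 v/v), test compound, NGF (0.3–100 ng/mL concentration-response), or test compound plus 0.3 ng/mL NGF. Neurite length/cell was total traced neurite length divided by total cell count.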

[5] = target: human S2R (Homo sapiens, UniProt Q5BJF2); assay: Radioligand competition binding with [3H]-DTG at the S2R; conditions: for Pseudo-Hill slope at the S2R: competition with [3H]-DTG
human S2R, sequence (Q5BJF2 whole entry): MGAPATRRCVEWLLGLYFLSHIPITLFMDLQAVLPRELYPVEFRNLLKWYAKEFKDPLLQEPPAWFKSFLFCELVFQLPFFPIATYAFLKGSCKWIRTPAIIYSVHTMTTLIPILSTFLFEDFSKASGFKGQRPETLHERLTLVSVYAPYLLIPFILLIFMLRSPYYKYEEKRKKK

[6] = read-out: S1R affinity (Ki), displacement of 0.5 nM [3H]-(+)-pentazocine, MCF-7-S1R, mean ± SEM
[7] = 15 nM BD1063, Fractional Occupancy = [ligand]/([ligand]+Ki)

human S1R, sequence (Q99720 whole entry): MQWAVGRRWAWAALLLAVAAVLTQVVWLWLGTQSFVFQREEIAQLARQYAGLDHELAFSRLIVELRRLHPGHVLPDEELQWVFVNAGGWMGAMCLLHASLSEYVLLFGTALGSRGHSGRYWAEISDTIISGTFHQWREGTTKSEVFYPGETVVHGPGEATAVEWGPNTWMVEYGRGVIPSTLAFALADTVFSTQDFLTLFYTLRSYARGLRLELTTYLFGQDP

With `CCC(C/C=C/c1ccccc1)(c1ccccc1)N(C)CC1CC1` (single isomer, unassigned; (+)) [(+)-Igmesine] the Ki [1, 6] was 9.2 ± 2.2 nM, the “S2R/S1R ratio (Ki S2R / Ki S1R)” value [1] was 18 and the “Efficacy of BDNF secretion” value ([2]; 24 hrs, mean ± SEM) was 0.42 ± 0.03. The “Stimulation of BDNF secretion (in words)” value [2] was “BDNF secreting activity” and the “Reversal of the BDNF response by S1R-selective concentration of BD1063” value ([2]; compound 10 μM + 15 nM BD1063, MN9D cells) was “could be reversed”.

With `c1ccc(CCCCN2CCC(c3ccccc3)CC2)cc1` [4-PPBP] the “Effect of sigma ligand on the bradykinin calcium response” value [3] was “no significant potentiation or suppression”, the “Pseudo-Hill slope at the S1R” value [1] was −3.1 and the “Effect on neurite sprouting, ligand alone” value (“Effect on neurite sprouting” below) [4] was “unable to stimulate neurite sprouting”. The “Potentiation of NGF induced neurite sprouting” value (“Potentiation” below) [4] was “neither 4-PPBP or promethazine enhanced NGF induced sprouting; also recorded: nor did it potentiate NGF induced sprouting”, the “Pseudo-Hill slope at the S2R” value [5] was “near unity” and the “Secreted BDNF at maximal stimulation” value ([2]; 10 μM 4-PPBP, 24 hrs, mean ± SEM, n = 3–10, baseline 75.4 ± 6.9) was 128.6 ± 12.8 pg/mL. The “Efficacy of BDNF secretion” value ([2]; 24 hrs, mean ± SEM) was 1 and the “Stimulation of BDNF secretion (in words)” value [2] was “robust BDNF secretion response”.

With `CN1CCN(CCc2ccc(Cl)c(Cl)c2)CC1` [BD1063] the “Effect of sigma ligand on the bradykinin calcium response” value [3] was “no significant potentiation or suppression”, the “Calculated S1R occupancy” value [1, 7] was 74% and the “Pseudo-Hill slope at the S1R” value [1] was “equal to unity”. The Ki [1, 6] was 5.6 ± 0.5 nM, the “S2R/S1R ratio (Ki S2R / Ki S1R)” value [1] was 38 and the “Calculated S2R occupancy” value [5, 7] was 7%. The “Pseudo-Hill slope at the S2R” value [5] was “near unity”.

In the case of `CCC(C(=O)OCCOCCN(CC)CC)c1ccccc1` (stereo not drawn) [Butamirate], the Ki [1] is reported as 17.2 ± 1.7 nM, the Ki [5] is reported as 214 ± 41 nM and the “Stimulation of BDNF secretion (in words)” value [2] is reported as “completely abolished the BDNF secretion activity”.

`CCN(CC)CCOCCOC(=O)C1(c2ccccc2)CCCC1` [Carbetapentane] was tested, and the Ki [1] was 19.8 ± 2.3 nM, the “S2R/S1R ratio (Ki S2R / Ki S1R)” value [1] was 3 and the “Effect on neurite sprouting” value [4] was “none of them had any effect”. For the same molecule, the “Potentiation” value [4] was “none of them had any effect”, the Ki [5] was 55.7 ± 3.8 nM and the “Efficacy of BDNF secretion” value ([2]; 24 hrs, mean ± SEM) was 0.73 ± 0.05.

For `CCCCOCCOC(=O)C(c1ccccc1)N(CC)CC` (stereo not drawn) [Cas# 1796909-31-3, 2-Butoxyethyl 2-(diethylamino)-2-phenylacetate], the “Stimulation of BDNF secretion (in words)” value [2] was “BDNF secreting activity”.

In the case of `COc1cc2c(cc1OC)C(=O)C(CC1CCN(Cc3ccccc3)CC1)C2` (stereo not drawn) [Donepezil], the “Stimulation of BDNF secretion (in words)” value [2] is reported as “BDNF secreting activity”.

`CCCN(CCC)CCc1ccc(OC)c(OCCc2ccccc2)c1` [NE-100] was tested, and the “Effect of sigma ligand on the bradykinin calcium response” value [3] was “no significant potentiation or suppression”, the “Pseudo-Hill slope at the S1R” value [1] was −3.1 and the “Pseudo-Hill slope at the S2R” value [5] was “near unity”.

Molecule `CCN(CC)CCOCCOC(=O)C(CC)(CC)c1ccccc1` [Oxeladin] has a Ki [1] of 25 ± 4.3 nM and a Ki [5] of 148 ± 64 nM.

In the case of `O=C(OCCN1CCOCC1)C1(c2ccccc2)CCCCC1` [PRE-084], the “Effect of sigma ligand on the bradykinin calcium response” value [3] is reported as “no significant potentiation or suppression”, the “Pseudo-Hill slope at the S1R” value [1] is reported as −0.98 and the “Effect on neurite sprouting” value [4] is reported as “none of them had any effect”. For the same molecule, the “Potentiation” value [4] was “none of them had any effect”, the “Pseudo-Hill slope at the S2R” value [5] was “near unity” and the “Stimulation of BDNF secretion (in words)” value [2] was “no effect; also recorded: failed to stimulate BDNF secretion; also recorded: no activity”.

With `CC(CN1c2ccccc2Sc2ccccc21)N(C)C` (stereo not drawn) [Promethazine] the “Potentiation” value [4] was “neither 4-PPBP or promethazine enhanced NGF induced sprouting” and the Emax at 10 µM ([2]; MN9D, read-out: Efficacy for BDNF secretion, % of the maximum response) was 103%.

In the case of `COCCCC/C(=N\OCCN)c1ccc(C(F)(F)F)cc1` [fluvoxamine], the “Effect on neurite sprouting” value [4] is reported as “none of them had any effect” and the “Potentiation” value [4] is reported as “none of them had any effect”.

For (+)-SKF10047, the “Effect of sigma ligand on the bradykinin calcium response” value [3] was “no significant potentiation or suppression”.

B1: NGF: nerve growth factor (βNGF, EMD Millipore) (protein, UniProt P01139 122-241, looked up)
Beta-nerve growth factor: SSTHPVFHMGEFSVCDSVSVWVGDKTTATDIKGKEVTVLAEVNINNSVFRQYFFETKCRASNPVESGCRGIDSKHWNSYCTTTHTFVKALTTDEKQAAWRFIRIDTACVCVLSRKATRRG
modifications: beta-NGF
B1 was tested, and the “Lowest concentration tested that induced neurite sprouting” value ([4]; 0.3 to 100 ng/mL tested) was 0.3 ng/mL.
